Data as given in ChEMBL document CHEMBL1125712 (J Med Chem, 1991).
Active and inactive are the calls of the source. No cut-off for these calls is given here.

Experiments:
[1] = biological target: Aldo-keto reductase family 1 member B1 (Homo sapiens, UniProt P15121); experiment: Inhibition of aldose reductase (aldo-keto reductase, AKR1B1) isolated from human placenta.
[2] = test system: aldose reductase (Rattus norvegicus); experiment: In vivo inhibition of sorbitol accumulation in the rat following 10 mg/kg p.o. administration.; conditions: at 10 mg/kg
[3] = test system: Rattus norvegicus; experiment: Compound was evaluated for the ED50(chronic) in male Sprague-Dawley rats(n=5) treated with streptozotocin (85 mg/kg intravenously).; conditions: oral
[4] = test system: Rattus norvegicus; experiment: Compound was evaluated for the ED50(acute) in male Sprague-Dawley rats(n=4) treated with streptozotocin (85 mg/kg intravenously).; type: functional; conditions: oral
Outline: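 Streptozotocin-diabetic rats (85 mg/kg iv) dosed by oral gavage, aqueous suspension or solution, at 4, 7 and 24 h. Killed at 27 h. […] ED50 from log linear regression.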

[5] = test system: aldose reductase (Rattus norvegicus); experiment: In vivo inhibition of sorbitol accumulation in the rat following 10 mg/kg p.o. administration; Not significant.; conditions: at 10 mg/kg
[6] = species on record: Rattus norvegicus; experiment: animal or person; type: functional
[7] = Compound was evaluated for the apparent pKa (dioxane/water) the ratio 2:1; type: physicochemical; conditions: dioxane/water 2:1
[8] = Compound was evaluated for the apparent pKa (dioxane/water) in the ratio 1:1; type: physicochemical; conditions: dioxane/water 1:1
[9] = Partition coefficient (logP); type: physicochemical; conditions: octanol/water
[10] = species on record: Rattus norvegicus; conditions: at 25 mg/kg

O=C(O)Cc1nn(Cc2nc3cc(Cl)cc(Cl)c3s2)c(=O)c2ccccc12
IC50 [1]: 4 nM | inhibition [2]: 73% | ED50 [3]: 2.8 mg/kg | ED50 [4]: 3.5 mg/kg

Cc1cccc2c(CC(=O)O)nn(Cc3nc4c(ccc5ccccc54)s3)c(=O)c12
IC50 [1]: 42 nM | inhibition [5]: inactive

O=C(O)Cc1nn(Cc2nc3c(Cl)ccc(Cl)c3s2)c(=O)c2ccccc12
IC50 [1]: 20 nM | inhibition in vivo at 25 mg/kg ([6]; dose 25 mg/kg, route oral): 65%

O=C(O)Cc1nn(Cc2nc3ccccc3s2)c(=O)c2cc([N+](=O)[O-])ccc12
IC50 [1]: 33 nM

CC(C)c1ccc2c(=O)n(Cc3nc4ccccc4s3)nc(CC(=O)O)c2c1
IC50 [1]: 110 nM

O=C(O)Cc1nn(Cc2nc3cc(Cl)c(F)cc3s2)c(=O)c2ccccc12
IC50 [1]: 110 nM

O=C(O)Cc1nn(Cc2nc3ccccc3s2)c(=O)c2cc(Br)ccc12
IC50 [1]: 690 nM | inhibition [2]: 42%

O=C(O)Cc1nn(CCc2nc3cc(C(F)(F)F)ccc3s2)c(=O)c2ccccc12
IC50 [1]: 460 nM

O=C(O)Cc1nn(Cc2nc3cc(Cl)c(Cl)cc3s2)c(=O)c2ccccc12
IC50 [1]: 420 nM | inhibition in vivo at 25 mg/kg ([6]; dose 25 mg/kg, route oral): 34%

O=C(O)Cc1nn(Cc2nc3ccc(Cl)cc3s2)c(=O)c2ccccc12
IC50 [1]: 76 nM | inhibition in vivo at 25 mg/kg ([6]; dose 25 mg/kg, route oral): 61%

O=C(O)c1nnc(O)c2ccccc12
pKa [7]: 6.35 | pKa [8]: 5.49 | logP [9]: 2.42

O=C(O)Cc1nn(Cc2nc3ccc(Br)cc3s2)c(=O)c2ccccc12
IC50 [1]: 26 nM

O=C(O)Cc1nn(Cc2ccc(-c3nc4ccccc4s3)cc2)c(=O)c2ccccc12
IC50 [1]: > 1000 nM

CC(c1nc2cc(Cl)ccc2s1)n1nc(CC(=O)O)c2ccccc2c1=O (configuration not stated)
IC50 [1]: 26 nM | inhibition [2]: 53%

O=C(O)Cc1nn(Cc2nc3ccccc3s2)c(=O)c2ccc(Br)cc12
IC50 [1]: 12 nM

CC(c1nc2cc(C(F)(F)F)ccc2s1)n1nc(CC(=O)O)c2ccccc2c1=O (configuration not stated)
IC50 [1]: 37 nM

C[S+]([O-])c1ccc2sc(Cn3nc(CC(=O)O)c4ccccc4c3=O)nc2c1 (configuration not stated)
IC50 [1]: 4300 nM

O=C(O)Cc1nn(Cc2nc3c(ccc4ccccc43)s2)c(=O)c2ccccc12
IC50 [1]: 510 nM | inhibition [10]: inactive

O=C(O)Cc1nn(Cc2cccc(-c3nc4ccccc4s3)c2)c(=O)c2ccccc12
IC50 [1]: 5700 nM

O=C(O)Cc1nn(Cc2nc3cccc(Br)c3s2)c(=O)c2ccccc12
IC50 [1]: 15 nM | inhibition [2]: 71%

O=C(O)Cc1nn(Cc2nc3c(ccc4ccccc43)s2)c(=O)c2ccc(Cl)cc12 [listing 1 of 2 here]
IC50 [1]: 350 nM

O=C(O)Cc1nn(Cc2nc3ccccc3s2)c(=O)c2cc(C(F)(F)F)ccc12
IC50 [1]: 12 nM | inhibition [5]: inactive

O=C(O)Cc1nn(Cc2nc3ccccc3s2)c(=O)c2cc(Cl)c(Cl)cc12
IC50 [1]: 10 nM

COc1cccc2sc(Cn3nc(CC(=O)O)c4ccccc4c3=O)nc12
IC50 [1]: 100 nM | inhibition [10]: inactive

O=C(O)Cc1nn(Cc2nc3cc(Cl)ccc3s2)c(=O)c2ccccc12
IC50 [1]: 7.1 nM | inhibition [2]: 73%

Cc1cc(C)c2sc(Cn3nc(CC(=O)O)c4ccccc4c3=O)nc2c1
IC50 [1]: 5.9 nM | inhibition in vivo at 25 mg/kg ([6]; po): 39%

CC(c1nc2ccccc2s1)n1nc(CC(=O)O)c2ccccc2c1=O (configuration not stated)
IC50 [1]: 43 nM | inhibition in vivo at 25 mg/kg ([6]; dose 25 mg/kg, route oral): 50%

O=C(O)Cc1nn(Cc2nc3c(F)ccc(F)c3s2)c(=O)c2ccccc12
IC50 [1]: 5 nM | inhibition [2]: 73%

O=C(O)Cc1nn(Cc2nc3c(Cl)cc(Cl)cc3s2)c(=O)c2ccccc12
IC50 [1]: 170 nM

COc1ccc2sc(Cn3nc(CC(=O)O)c4ccccc4c3=O)nc2c1
IC50 [1]: 230 nM | inhibition [10]: inactive

O=C(O)Cc1nn(Cc2nc3ccccc3s2)c(=O)c2ccc(C(F)(F)F)cc12
IC50 [1]: 18 nM | inhibition [5]: inactive

CN1C(C(=O)Nc2nc3ccccc3s2)=C(O)c2ccccc2S1(=O)=O
IC50 [1]: 5500 nM

COc1ccc2c(CC(=O)O)nn(Cc3nc4ccccc4s3)c(=O)c2c1
IC50 [1]: 26 nM | inhibition [5]: inactive

O=C(O)Cc1nn(CSc2nc3ccccc3s2)c(=O)c2ccccc12
IC50 [1]: 81 nM

O=C(O)Cc1nn(Cc2nc3ccccc3s2)c(=O)c2ccc([N+](=O)[O-])cc12
IC50 [1]: 46 nM | inhibition [5]: inactive

Cc1ccc2sc(Cn3nc(CC(=O)O)c4ccccc4c3=O)nc2c1
IC50 [1]: 26 nM | inhibition [10]: inactive

O=C(O)Cc1nn(Cc2nc3cc(F)c(F)cc3s2)c(=O)c2ccccc12
IC50 [1]: 68 nM | inhibition in vivo at 25 mg/kg ([6]; dose 25 mg/kg, route oral): 75%

O=C(O)Cc1nn(Cc2nc3ccccc3s2)c(=O)c2cc(Cl)ccc12
IC50 [1]: 15 nM

O=C(O)Cc1nn(Cc2nc3cccc(Cl)c3s2)c(=O)c2ccccc12
IC50 [1]: 1 nM | inhibition [2]: 52%

O=C(O)Cc1nn(Cc2nc3cc(Cl)cc(C(F)(F)F)c3s2)c(=O)c2ccccc12
IC50 [1]: 620 nM

O=C(O)Cc1nn(Cc2nc3c(Cl)c(Cl)ccc3s2)c(=O)c2ccccc12
IC50 [1]: 100 nM

COc1ccc2nc(Cn3nc(CC(=O)O)c4ccccc4c3=O)sc2c1
IC50 [1]: 4200 nM

O=C(O)Cc1nn(Cc2nc3cc(Cl)cc(F)c3s2)c(=O)c2ccccc12
IC50 [1]: 5 nM | inhibition [2]: 63%

O=C(O)Cc1nn(Cc2nc3ccccc3s2)c(=O)c2c(F)cccc12
IC50 [1]: 30 nM

Cc1cccc2c(CC(=O)O)nn(Cc3nc4ccccc4s3)c(=O)c12
IC50 [1]: 420 nM | inhibition [5]: inactive

O=C(O)Cc1nn(Cc2nc3cc(O)ccc3s2)c(=O)c2ccccc12
IC50 [1]: 41 nM

COc1cc(C(F)(F)F)c2sc(Cn3nc(CC(=O)O)c4ccccc4c3=O)nc2c1
IC50 [1]: 660 nM

O=C(O)Cc1nn(Cc2nc3cc(C(F)(F)F)cc(Cl)c3s2)c(=O)c2ccccc12
IC50 [1]: 94 nM | inhibition [2]: 26%

CSc1ccc2sc(Cn3nc(CC(=O)O)c4ccccc4c3=O)nc2c1
IC50 [1]: 60 nM

O=C1NC(=O)C2(CN(Cc3ccc(F)cc3)c3ccc(F)cc32)N1 (configuration not stated)
IC50 [1]: 140 nM

O=C(O)Cc1nn(Cc2nc3cccc(C(F)(F)F)c3s2)c(=O)c2ccccc12
IC50 [1]: 10 nM | inhibition [2]: 80%

O=C(O)Cc1nn(Cc2nc3cc(C(F)(F)F)cc(F)c3s2)c(=O)c2ccccc12
IC50 [1]: 17 nM

COc1cc(OC)c2sc(Cn3nc(CC(=O)O)c4ccccc4c3=O)nc2c1
IC50 [1]: 700 nM

O=C(O)Cc1nn(Cc2nc3ccc(C(F)(F)F)cc3s2)c(=O)c2ccccc12
IC50 [1]: 70 nM | inhibition [2]: 65%

O=C(O)Cc1nn(Cc2nc3cc(F)cc(Cl)c3s2)c(=O)c2ccccc12
IC50 [1]: 6.2 nM | inhibition [2]: 58%

O=C(O)Cc1nn(-c2nc3ccccc3s2)c(=O)c2ccccc12
IC50 [1]: > 1000 nM

Cc1ccc2nc(Cn3nc(CC(=O)O)c4ccccc4c3=O)sc2c1
IC50 [1]: 320 nM | inhibition [10]: inactive

Cc1ccc2nc(Cn3nc(CC(=O)O)c4ccccc4c3=O)sc2c1F
IC50 [1]: 320 nM

O=C(O)Cc1nn(Cc2nc3ccc(O)cc3s2)c(=O)c2ccccc12
IC50 [1]: 1000 nM

O=C(O)Cc1nn(Cc2nc3c(O)cccc3s2)c(=O)c2ccccc12
IC50 [1]: 100 nM | inhibition [10]: inactive

COc1cc2nc(Cn3nc(CC(=O)O)c4ccccc4c3=O)sc2cc1F
IC50 [1]: 2300 nM | inhibition [10]: inactive

O=C(O)Cc1nn(Cc2nc3cc(C(F)(F)F)cc(C(F)(F)F)c3s2)c(=O)c2ccccc12
IC50 [1]: 1400 nM | inhibition [5]: inactive

O=C(O)Cc1nn(Cc2nc3c(ccc4ccccc43)s2)c(=O)c2ccc(Cl)cc12 [listing 2 of 2 here]
IC50 [1]: 300 nM

COc1ccc2c(=O)n(Cc3nc4ccccc4s3)nc(CC(=O)O)c2c1
IC50 [1]: 28 nM

O=C(O)Cc1nn(Cc2nc3c(Cl)cccc3s2)c(=O)c2ccccc12
IC50 [1]: 3.5 nM | inhibition [2]: 63%

O=C(O)Cc1nn(Cc2nc3cc(C(F)(F)F)c(O)cc3s2)c(=O)c2ccccc12
IC50 [1]: 120 nM | inhibition [10]: inactive

O=C(O)Cc1nn(Cc2ccc(Br)cc2F)c(=O)c2ccccc12 [PONALRESTAT]
IC50 [1]: 21 nM

CS(=O)(=O)c1ccc2sc(Cn3nc(CC(=O)O)c4ccccc4c3=O)nc2c1
IC50 [1]: 1700 nM | inhibition [5]: inactive

O=C(O)Cc1nn(Cc2nc3ccc(Br)cc3s2)c(=O)c2cc(Cl)c(Cl)cc12
IC50 [1]: 1800 nM

O=C(O)Cc1nn(Cc2nc3c(C(F)(F)F)cccc3s2)c(=O)c2ccccc12
IC50 [1]: 25 nM | inhibition [2]: 61%

O=C(O)Cc1nn(Cc2nc3cccnc3s2)c(=O)c2ccccc12
IC50 [1]: 10 nM | inhibition in vivo at 25 mg/kg ([6]; dose 25 mg/kg, route oral): 83%

O=C(O)Cc1nn(Cc2nc3cc(O)cc(O)c3s2)c(=O)c2ccccc12
IC50 [1]: 87 nM

O=C(O)Cc1nn(Cc2nc3ccccc3s2)c(=O)c2ccccc12
IC50 [1]: 19 nM | inhibition in vivo at 25 mg/kg ([6]; dose 25 mg/kg, route oral): 67% | ED50 [4]: 18.5 mg/kg

O=C(O)Cc1nn(Cc2nc3c(F)cccc3s2)c(=O)c2ccccc12
IC50 [1]: 2 nM | inhibition [5]: inactive

O=C1NC(=O)C2(CN(Cc3nc4ccccc4s3)c3ccc(Cl)cc32)N1 (configuration not stated)
IC50 [1]: 37 nM

Cc1ccc2c(=O)n(Cc3nc4ccccc4s3)nc(CC(=O)O)c2c1
IC50 [1]: 27 nM

O=C(O)Cc1nn(Cc2nc3ccccc3s2)c(=O)c2ccc(Cl)cc12
IC50 [1]: 34 nM

COc1cc2sc(Cn3nc(CC(=O)O)c4ccccc4c3=O)nc2cc1C(F)(F)F
IC50 [1]: 4300 nM

CC(C)c1ccc2nc(Cn3nc(CC(=O)O)c4ccccc4c3=O)sc2c1
IC50 [1]: 3200 nM

O=C(O)Cc1nn(Cc2nc3c(F)c(F)ccc3s2)c(=O)c2ccccc12
IC50 [1]: 10 nM | inhibition [2]: 82%

O=C(O)Cc1nn(Cc2nc3cc(F)cc(C(F)(F)F)c3s2)c(=O)c2ccccc12
IC50 [1]: 100 nM | inhibition [5]: inactive
